Experimental data collected from several papers.
Each line is one published result; the experiments were not run side by side.

COc1cc2c(cc1C(=O)Nc1ccc(C(C)(C)C#N)cc1)CCCCC2  CC50 (NHDF; cell growth or viability, ATP luminescence; 24 h): 94 µM
Nc1c2c(nc3c1C(c1cccc([N+](=O)[O-])c1)c1ccc(OS(=O)(=O)c4ccc(F)cc4)cc1O3)CCCC2 (stereo not drawn)  viability (SH-SY5Y; cell growth or viability, MTT; 25 µM): 48.8%
CC[C@@H]1CN2CCc3c([nH]c4cccc(OC)c34)[C@H]2C[C@@H]1/C(=C\OC)C(=O)OC  half-life (mouse Hepatocyte; metabolic stability; hepatocytes): 11.2 min
CCCCNC(=O)Oc1ccc(OCc2ccccc2)cc1  half-life (metabolic stability; male Wistar rat, liver S9; 1 µM, pH 7.4): 7 min
CCCCCn1nc(C(=O)Nc2cccc3ccccc23)c2ccccc21  half-life (metabolic stability; Sprague-Dawley rat, liver microsomes; 1 µM, pH 7.4): 1.61 min
CN1CCCCC1Cn1cc(C(=O)c2cc([N+](=O)[O-])ccc2I)c2ccccc21 (racemic)  half-life (metabolic stability; rat, liver microsomes): 13.7 min
CCC[C@@](N)(CO)CCc1ccc(OCCCCCC(C)C)cc1  IC50 (Cytochrome P450 2C9 (CYP2C9, Homo sapiens, UniProt P11712); enzyme activity, inhibitor): > 50 µM
Nc1c2c(nc3c1C(c1ccc(Cl)c(Cl)c1)c1ccc(OCC(=O)c4ccc(Cl)cc4)cc1O3)CCCC2 (stereo not drawn)  viability (SH-SY5Y; cell growth or viability, MTT; 0.4 µM): 89.5%
C[C@]12CC[C@H](n3ccnc3)CC1=CC[C@@H]1[C@@H]2CC[C@]2(C)C(n3cnc4ccccc43)=CC[C@@H]12.Cl.Cl  AUC(0-t) (male CD-1 mouse, plasma; intravenous, 1 mg/kg): 1870 ng·h/mL
COc1ccc(S(=O)(=O)Oc2ccc3c(c2)Oc2nc4c(c(N)c2C3c2cccc(OC)c2)CCCC4)cc1 (stereo not drawn)  viability (SH-SY5Y; cell growth or viability, MTT; 1.6 µM): 84.3%
Cc1cc(C)nc(Nc2ncc(C(=O)NCCc3c(C)[nH]c4ccccc34)cn2)c1  half-life (metabolic stability; male Sprague-Dawley rat, hepatocytes; 1 µM): 22 min
COc1cc2c(cc1NC(=O)c1ccc(C(C)(C)C#N)cc1)CCCCC2  CC50 (NHDF; cell growth or viability, ATP luminescence; 24 h): 3.57 µM
